TAAR1 ag = human TAAR1 agonists, primary screen, Fluo-8 calcium fluorescence, CHO RD-HGA16 cells; activation, % at 3 µM; vehicle wells 0%, saturating PEA agonist 100%; AID 624467, 2012; 0.99% of 360,000 active;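 active = activation above the mean activation of all test compounds in the run plus 3 SD, cut at about 38% in these data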
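Repeats: no replicates (n 1) | Material: CHO-derived RD-HGA16 cells with stable Gα16 and human TAAR1 | Technique: Kinetic Fluo-8 calcium fluorescence | Schedule: 17-24 h seeding, 75 min 37 °C dye, 30 min RT | Evaluation: % activation from peak over basal fluorescence ratio, DMSO-to-PEA scaled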
CHO parental Ca = ATP-evoked calcium signal inhibitors, parental CHO, primary screen, counter-screen for OX1R antagonist project, cell-based, fluorescence, Fluo-8 calcium dye; parental CHO-K1, ATP-induced calcium, Fluo-8 fluorescence; inhibition, % at 5.6 µM; 0.63% of 330,000 active;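 active = inhibition above that plate's mean sample inhibition plus 3 SD, cut at about 26% in these data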
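Material: parental CHO cells / Compound: single nominal dose of 5.6 µM per compound / Signal: Fluo-8 fluorescence / Replicates: singlicate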
OX1R antag-1 = OX1R (HCRTR1) antagonists, primary screen, fluorescence, CHO/OX1R cells, Fluo-8 calcium, orexin A | Orexin/Hypocretin receptor type 1 (Homo sapiens), O43613 | 0.43% of 330,000 active | AID 434989, 2010 | Fluo-8 calcium fluorescence | inhibition, % at 5 µM;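 active = inhibition above its plate's threshold, mean inhibition of all tested compounds on the plate plus 3 SD, cut at about 37% in these data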
Target sequence (O43613 whole entry, looked up): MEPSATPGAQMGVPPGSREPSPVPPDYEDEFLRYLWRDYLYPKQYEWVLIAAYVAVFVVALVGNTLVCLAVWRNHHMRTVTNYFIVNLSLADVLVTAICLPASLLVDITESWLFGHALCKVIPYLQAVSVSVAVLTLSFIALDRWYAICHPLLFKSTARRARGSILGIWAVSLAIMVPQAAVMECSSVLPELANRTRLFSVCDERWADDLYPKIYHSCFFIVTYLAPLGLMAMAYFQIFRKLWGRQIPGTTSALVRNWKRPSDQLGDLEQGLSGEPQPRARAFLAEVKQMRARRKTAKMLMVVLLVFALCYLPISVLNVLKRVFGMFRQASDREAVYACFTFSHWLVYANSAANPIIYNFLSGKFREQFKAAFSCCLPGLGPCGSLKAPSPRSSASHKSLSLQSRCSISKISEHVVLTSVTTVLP
GPR7 antag = GPR7 receptor antagonists, primary screen, cell-based, fluorescence, single concentration; 1.1% of 290,000 active; GPR7-expressing cells, fluorescence antagonist assay; inhibition, % at 4.4 µM; in the data active = inhibition above about 16%, passing the limit was not always enough;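 note: cells stimulated with the agonist NPW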
OX1R antag-2 = antagonists of human orexin 1 receptor (OX1R) | AID 485270, 2010 | 1.8% of 330,000 active | inhibition, % at 6.6 µM | OX1R-expressing cells, FRET antagonist read-out | Orexin/Hypocretin receptor type 1 (Homo sapiens), O43613; in the data active = inhibition mostly above about 38%, no sharp cut-off; inactive = mostly below about 40%
TAAR1 antag = human TAAR1 antagonists, primary screen, Fluo-8 calcium fluorescence, CHO RD-HGA16 cells; AID 624466, 2012; inhibition, % at 3 µM; antagonist; 1.5% of 360,000 active;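 active = inhibition above a per-plate cutoff, the mean inhibition of test compounds on that plate plus 3 SD, cut at about 49% in these data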
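Test system – hTAAR1-expressing CHO RD-HGA16 cells, Gα16-coupled · Also added – β-PEA at EC80 concentration, post-compound challenge · Compound – 3 µM, single point · Incubation – dye loading 75 min at 37 °C, then 30 min room temperature · Measured by – Fluo-8 intracellular calcium dye fluorescence, real-time kinetic reads · Benchmarks – vehicle and agonist controls · Replicates – singlicate, one well per test compound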
GPR7 antag conf = GPR7 receptor antagonists, confirmation, cell-based, fluorescence, single concentration. shares compounds with GPR7 antag. GPR7-expressing cells, calcium fluorescence antagonist mode. inhibition, % at 4.4 µM. 52% of 2,400 active. AID 1952, 2009; in the data active = inhibition above about 24%;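 note: stimulated with the GPR7 agonist NPW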
MCHR1 antag = MCHR1 antagonists in cells, counter-screen for GPR7 antagonist project, cell-based, fluorescence, human; shares compounds with GPR7 antag; MCHR1-expressing cells, fluorescence antagonist assay; inhibition, % at 4.4 µM; 62% of 2,400 active; AID 2148, 2009; in the data active = inhibition above about 22%
Hits are given with their value; 0 = inactive; - = no result given. Compounds with a hit are over-represented: about 4.6% of the library has one in this group of screens.

SMILES	TAAR1 ag	CHO parental Ca	OX1R antag-1	GPR7 antag	OX1R antag-2	TAAR1 antag	GPR7 antag conf	MCHR1 antag
Cc1ccc(OCC(=O)N/N=C/c2cccnc2)cc1C	0	0	0	0	0	0	-	-
Cn1c(Cl)nc2ccccc21	0	0	0	0	0	0	-	-
O=C(CNC(=O)c1ccco1)OCc1c(F)cccc1Cl	0	0	0	25	0	0	0	0
COc1cccc(CNC(=O)C2CCCN(S(=O)(=O)c3ccc4c(c3)C(C)(C)C(=O)N4C)C2)c1 (stereo not drawn)	0	0	0	0	0	0	-	-
CSc1ncccc1C(=O)OCC(=O)N1CC(=O)Nc2ccccc21	0	0	0	-	0	0	-	-
O=C(O)c1cccc(N2C(=O)c3cc4cccc(Br)c4cc3C2=O)c1	0	0	0	38	0	0	0	0
COc1ccccc1CNC(=O)c1csc(Cc2ccc(Cl)cc2)n1	0	0	0	29	0	50	0	45
CC1Sc2ccc(S(=O)(=O)N3CCC(C(=O)Nc4ccc(Cl)cc4)CC3)cc2NC1=O (stereo not drawn)	0	53.7	0	60.7	0	0	68.1	70.0
CC(=O)c1ccc(OCCCC(=O)Nc2cccc(S(=O)(=O)N(C)C)c2)cc1	0	0	0	0	0	0	-	-
Cc1ccccc1N1CC(C(=O)Nc2nnc(SCCN3CCOCC3)s2)CC1=O (stereo not drawn)	0	0	0	0	0	0	-	-
O=c1cc(N2CCc3ccccc3C2)[nH]c(=O)n1C1CCCCC1	0	0	0	0	0	0	-	-
C[C@@H]1CN([C@@H](C)CO)C(=O)c2cc(C#Cc3cccc(F)c3)cnc2O[C@@H]1CN(C)CC1CCOCC1	0	-	-	-	-	0	-	-
COc1ccc(CC(=O)N(C)Cc2ccc(OC(F)F)cc2)cc1S(=O)(=O)N1CCOCC1	0	-	-	-	-	0	-	-
Cc1ccc(NC(=O)C2CCN(S(=O)(=O)c3ccc(N4CCCC4=O)cc3)CC2)cc1Cl	0	64.4	0	38.5	0	0	52.4	61.3
Cc1c(Cc2c(Cl)cccc2Cl)c(=O)ccn1C(C)c1ccccc1 (stereo not drawn)	0	-	-	35	-	0	27	25
CC(C)(C)n1nc2c(c1NC(=O)c1c(F)cccc1F)CS(=O)(=O)C2	0	0	0	43.2	0	0	28.5	21.8
CS(=O)(=O)N(Cc1ccccc1)c1ccc(C(=O)N2CCN(c3cccc(Cl)c3)CC2)cc1	-	0	0	24	0	-	36	70
COc1ccc(NC(=O)/C(Cl)=C(/Cl)S(=O)Cc2ccc(Cl)cc2)cn1 (stereo not drawn)	0	-	-	30.3	-	51.7	80.5	92.6
CCOc1ccc(S(=O)(=O)N2CCN(Cc3ccccc3)CC2)cc1	0	0	0	27.6	0	0	0	27.8
O=C(COC(=O)c1ccccc1F)c1ccc(-n2nncc2-c2ccco2)cc1	0	0	0	22	0	0	0	26
Nc1c(N(Cc2ccco2)C(=O)c2ccccc2F)c(=O)[nH]c(=O)n1Cc1ccccc1	0	-	-	-	-	0	-	-
COc1ccc(NC(=O)C[C@H]2C(=O)N(Cc3ccccc3)C[C@@H]2c2ccc(OC)cc2)cc1	0	-	-	-	-	0	-	-
COc1ccc(OC)c(N=C(N)N=C(N)N)c1	0	0	0	0	0	0	-	-
O=C(c1ccco1)N1CCN(S(=O)(=O)c2ccc(Br)s2)CC1	0	0	0	46.8	0	0	0	0

Assay outcomes: PubChem, The Scripps Research Institute Molecular Screening Center
